TCR CD3 inh = human TCR-CD3 binding inhibition | inhibition, % at 9.4 µM | 0.37% of 360,000 active | AID 651800 | TAMRA-labeled TCR probe fluorescence, biochemical; in the data active = inhibition above about 19%;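 also: recombinant mutant TCR 2C K166C tagged with TAMRA read by polarization; 0% = receptor in buffer alone and 100% = receptor with positive control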
mABHD4 FP = inhibitors of mouse ABHD4 | Q8VD66 | 0.54% of 370,000 active | purified mABHD4, FP-Rh probe fluorescence polarization | inhibition, % at 8.92 µM;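 active = inhibition exceeding the mean over every tested compound plus 3 SD, cut at about 30% in these data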;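 also: 0% = plate median of compound wells and 100% = S159A mutant with DMSO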
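assay system = mABHD4 protein | compound dosing = single nominal dose of 8.92 µM, 0.89% DMSO final | read-out basis = percent inhibition of probe binding, normalized to plate controls | schedule = Enzyme–compound pre-incubation 45 min, then probe 60 min, both 25 °C | detection = fluorescence polarization, excitation 525 nm, emission 598 nm, BODIPY TMR filters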
HTRA1 inh = blocks human HTRA1 serine peptidase | Q92743 | recombinant HTRA1, FP-rhodamine activity-based probe, fluorescence polarization | inhibition, % at 5.96 µM | 0.5% of 340,000 active | AID 504803; in the data active = inhibition above about 36%;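 also: 0% = enzyme with DMSO and 100% = wells lacking enzyme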
Target sequence (Q92743 whole entry, looked up): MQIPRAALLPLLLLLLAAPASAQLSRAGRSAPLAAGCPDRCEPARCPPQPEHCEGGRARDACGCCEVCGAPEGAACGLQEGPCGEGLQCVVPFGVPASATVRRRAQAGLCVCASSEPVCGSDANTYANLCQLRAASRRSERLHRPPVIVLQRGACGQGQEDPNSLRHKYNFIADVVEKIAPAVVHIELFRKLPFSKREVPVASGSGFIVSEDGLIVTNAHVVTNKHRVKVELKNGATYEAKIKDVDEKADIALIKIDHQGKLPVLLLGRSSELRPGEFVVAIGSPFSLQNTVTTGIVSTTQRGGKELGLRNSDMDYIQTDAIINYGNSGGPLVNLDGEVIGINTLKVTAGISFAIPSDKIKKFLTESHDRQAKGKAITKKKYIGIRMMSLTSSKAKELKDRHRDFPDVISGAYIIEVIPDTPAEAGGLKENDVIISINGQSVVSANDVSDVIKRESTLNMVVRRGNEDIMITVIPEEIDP
PME-1 inh = blocks human protein phosphatase methylesterase 1 | 0.53% of 320,000 active | inhibition, % at 5.9 µM | recombinant PME-1, FP-Rh probe fluorescence polarization | Q9Y570;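 active = inhibition above the campaign mean of all compounds plus 3 SD, cut at about 26% in these data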;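 also: competitive labeling of PME-1 active site by serine hydrolase directed probe; 0% = PME-1 with DMSO and 100% = wells lacking PME-1 enzyme; inhibitors block probe labeling so polarization falls and inhibition rises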
Fam108B counter = blocks mouse Fam108B hydrolase in RBBP9 counter-screen | recombinant Fam108B, FP-Rh probe fluorescence polarization | inhibition, % at 9.51 µM | 0.33% of 300,000 active | AID 1947;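 active = inhibition above the screen mean inhibition plus 3 SD, computed separately per campaign, cut at about 18% in these data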;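 also: inhibitors lower polarization as less probe binds the enzyme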
SIAE primary = human SIAE inhibition, primary screen. Q9HAT2. SIAE FP-Rh probe binding, fluorescence polarization. inhibition, % at 9.66 µM. 0.69% of 370,000 active. AID 1053197;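 active = inhibition above a cutoff: mean of compounds within the control limits plus 3 SD of those, cut at about 17% in these data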;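 also: 0% = plate median of compound wells and 100% = probe without SIAE protein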
mABHD4 conf = ABHD4 (mouse) inhibition, FP confirmation | shares compounds with mABHD4 FP | purified mABHD4, FP-Rh probe fluorescence polarization | inhibition, % at 8.92 µM | 55% of 1,800 active;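 active = mean inhibition across replicates above the hit cutoff set in the primary screen, cut at about 30% in these data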;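 also: 0% = wild-type ABHD4 with DMSO and 100% = catalytically dead S159A mutant with DMSO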
Active calls of the source: *; x = not tested or not shown. Only some compounds are listed: those with a hit (about 1.8% of all), similar ones and a draw of the others.

SMILES	TCR CD3 inh	mABHD4 FP	HTRA1 inh	PME-1 inh	Fam108B counter	SIAE primary	mABHD4 conf
Cc1c(C(=O)N(C)Cc2nc3ccccc3c(=O)[nH]2)oc2ccccc12	-2	7	-3	x	x	7	x
Cc1ccc(CN2CCC(n3nccc3NC(=O)C3CCOC3)CC2)cc1C (configuration not stated)	2	-3	4	-2	0	6	x
CCOc1cc([N+](=O)[O-])cc(/C=C2/NC(=O)N(Cc3ccccc3F)C2=O)c1O	-3	31*	27	11	6	-6	54*
COc1ccccc1CNc1nc(NCCOc2ccccc2Cl)c2sccc2n1	0	31*	x	x	x	10	69*
CCOC(=O)c1[nH]c(C)c(C(=O)N2CCN(c3ccccc3)CC2)c1C	8	-1	-4	-6	-3	1	x
CCOC(=O)c1c(C)n(C)c2cc(Br)c(O)c(O)c12	-4	30*	9	4	-2	13	5
COc1cccc(N=Cc2c(O)n(-c3cccc(C)n3)c(=O)c3ccccc23)c1	3	-13	-34	7	0	-2	x
COc1ccc(S[C@]2(C(=O)N3CCOCC3)CC(=O)N(c3ccsc3)[C@@H]2c2ccc(OC)cc2)cc1	x	-3	x	x	x	-8	x
COc1ccccc1NS(=O)(=O)c1ccc(O)c(C(=O)OCc2cccc([N+](=O)[O-])c2)c1	1	32*	-12	4	1	-2	38*
CCOc1ccc(NS(=O)(=O)c2ccc(Cl)c(N=Nc3c(O)[nH]c(=S)[nH]c3=O)c2)cc1Br	-5	39*	15	x	x	8	52*
Cc1cc(C)cc(C(=O)OCCN(C)C2CN(Cc3cn(Cc4cccc(F)c4)nn3)S(=O)(=O)C2)c1 (configuration not stated)	x	3	x	x	x	2	x
O[C@@H](c1cc(C(F)(F)F)nc2c(C(F)(F)F)cccc12)[C@H]1CCCCN1	3	11	12	-4	-3	-5	x
Cc1ccccc1NC(=O)Cc1nc(COC(=O)c2cc([N+](=O)[O-])ccc2NCCO)cs1	-10	40*	-17	8	2	-6	19
Cc1cccc(N=Cc2cc3c(cc2[N+](=O)[O-])OCO3)c1	2	41*	40*	6	3	12	26
Cc1cc(C)cc(NCc2cc3c(cc2[N+](=O)[O-])OCO3)c1	9	31*	6	7	0	11	14
CC(=O)Nc1cccc(NC(=O)c2cc([N+](=O)[O-])ccc2N2CCCCC2)c1	-1	0	-11	5	x	1	x
COc1ccc(N=C2NC(=O)/C(=C/c3ccco3)S2)cc1	5	33*	14	5	-1	14	-10
COc1ccc(-n2c(=S)[nH]c3cc(C(=O)NCc4ccccc4)ccc3c2=O)c(OC)c1	-3	-9	-16	-5	1	2	x
c1ccc(OCc2nnc(-c3ccccc3)o2)cc1	2	1	-3	5	3	11	x
COc1cc2c(oc(=O)c3cc(C)cc(OC)c32)c2c(C3OC(C)C(O)C(C)(O)C3O)ccc(O)c12 (configuration not stated)	5	38*	7	x	x	-3	14
CC(C)C[C@@H]1NC(=O)[C@H]2C[C@@]3(C)c4ccccc4N[C@H]3N2C1=O	x	6	x	x	x	3	x
CCn1c(C)nc2cc(C(=O)NNC(=S)Nc3ccc(C)cc3)ccc21	-8	-2	-4	0	4	0	x
C[C@@H]1OC(C2CCCCC2)N(C)[C@H]2C[C@H]3c4[nH]c5cccc(-c6cccc(F)c6)c5c4CCN3C(=O)[C@@H]12 (some centres not stated)	x	5	x	x	x	-2	x
CCN(CC)CCN1C(=O)C(=O)/C(=C(/O)c2c(C)[nH]c(C(=O)OC)c2C)C1c1cccs1 (configuration not stated)	9	34*	2	4	-4	8	-17
CN(C)CCOc1ccc(-c2c(-c3ccsc3)sc3ccccc23)cc1	-6	34*	-21	x	x	16	39*
SMILES	TCR CD3 inh	mABHD4 FP	HTRA1 inh	PME-1 inh	Fam108B counter	SIAE primary	mABHD4 conf
C[C@@H]1ON(C)[C@H]2C[C@H]3c4[nH]c5c(-c6ccc(C(F)(F)F)cc6)cccc5c4CCN3C(=O)[C@@H]12	1	30*	x	x	x	-7	29
CC(C)C[C@H]1COc2cccc(F)c2S(=O)(=O)N1Cc1cn(CCC2OCCO2)nn1	x	6	x	x	x	6	x
COc1ccc(CNCc2cc3c(cc2[N+](=O)[O-])OCO3)cc1	10	33*	11	-1	6	11	6
Cc1ccc(C(=O)OCC(=O)Nc2ccccc2)cc1NC(=O)c1ccco1	-3	-2	-10	-7	2	1	x
CC(C)N1CC2(CC(c3ccccc3C(F)(F)F)=NO2)CN1C(=O)c1ccc(C(C)(C)C)cc1 (configuration not stated)	-5	53*	-27	x	x	-7	43*
CCCC(C(=O)O)N1C(=O)/C(=C2\C(=O)N(C)c3ccccc32)SC1=S (configuration not stated)	1	41*	3	1	5	12	58*
COc1ccc([C@H]2OC(=O)C[C@H]2C(=O)N2CCN(c3ccccc3Cl)CC2)cc1OC	x	-3	x	x	x	-2	x
COc1ccc(C(=O)NNC(=O)c2ccncc2)cc1[N+](=O)[O-]	5	-1	-4	-4	1	0	x
COC(=O)[C@]12C[C@H](CC(=O)NCc3cccc4ccccc34)C(=O)N(Cc3ccco3)C1=C[C@H](C(C)(C)C)O[C@@H]2C	x	-10	x	x	x	1	x
NNC(=O)c1cccc(S(=O)(=O)Nc2cccc(C(F)(F)F)c2)c1	1	2	-3	-25	-23	-74	x
CC(C)(C)c1ccc(/C=C2\Oc3cc(OC(=O)N4CCOCC4)ccc3C2=O)cc1	1	67*	-2	7	-3	-4	57*
CC(=O)c1ccc(NC(=O)CSc2nnc(-c3ccco3)c(-c3ccco3)n2)cc1	3	45*	20	-2	10	8	30*
COC(=O)C(C(C)=O)C1=C/C(=N\S(=O)(=O)c2ccc(C)cc2)c2ccccc2C1=O (configuration not stated)	x	x	-6	-1	-8	x	x
CC(C)[C@@H]1CC[C@@H](C)C[C@H]1OC[B-](F)(F)F	-6	43*	x	x	x	8	47*
CC1CCN(c2ccc(C(=O)O)cc2NS(=O)(=O)c2ccccc2[N+](=O)[O-])CC1	x	44*	x	x	x	1	42*
COc1cc(N)c2ncccc2c1Br	13	62*	24	x	x	7	28
COc1ccc2ccccc2c1/C=N/Nc1cccc(C(=O)O)c1	14	37*	6	14	8	15	32*
COC(=O)C1CN(C2CCCC2)CCS(=O)(=O)N1Cc1ccc(Cl)cc1 (configuration not stated)	x	2	x	x	x	-7	x
COc1cccc2c1C(=O)c1ccc3ccccc3c1C2=O	x	x	7	5	6	x	x
COc1cc(O)cc2cc3c(c(O)c12)C(=O)CC(C)(O)O3 (configuration not stated)	13	38*	11	1	-4	7	11
COc1c(Br)cc(Br)cc1/C=N/NC(=O)c1ccncc1	11	-9	-4	1	-11	-6	x
COc1cccc2c(N/N=C/c3ccccc3)cc(C)nc12	2	5	3	-1	0	5	x
C(=NNc1ccc2ccccc2n1)c1ccccn1	-5	44*	x	x	x	7	12

Screens as filed in PubChem.
